According to PMC5086809 (European journal of pharmacology, 2013):

Target: T1, human GPR119 receptor (G protein-coupled receptor 119) (Homo sapiens, UniProt Q8TDV5)
T1 sequence (Q8TDV5 1-335): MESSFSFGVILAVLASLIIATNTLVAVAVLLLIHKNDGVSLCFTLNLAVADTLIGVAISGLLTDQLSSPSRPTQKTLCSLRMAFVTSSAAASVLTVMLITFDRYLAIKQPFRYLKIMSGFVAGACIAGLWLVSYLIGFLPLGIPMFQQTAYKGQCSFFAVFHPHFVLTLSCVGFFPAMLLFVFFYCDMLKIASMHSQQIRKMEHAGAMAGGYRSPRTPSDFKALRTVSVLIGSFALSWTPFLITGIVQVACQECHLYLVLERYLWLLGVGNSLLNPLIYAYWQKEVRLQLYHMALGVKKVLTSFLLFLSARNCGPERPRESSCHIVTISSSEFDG
Assay: HTRF cAMP accumulation assay, stable HEK293 cells
Format: cell-based
Summary of the method: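 HEK293 cells stably transfected with human GPR119, selected in 800 µg/ml geneticin and kept in 400 µg/ml G418. Test compound in DMEM with 2.5% fatty acid-free BSA, 30 min at room temperature. HTRF read (d2-cAMP plus Eu-cryptate anti-cAMP, 2 h, ex 337/em 665 and 620 nm). cAMP taken from a standard curve; EC50 from a sigmoidal fit; five independent experiments.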

SMILES	EC50 [µM]
CC(C)c1noc(C2CCN(c3ncnc(Nc4ccc(S(C)(=O)=O)cc4F)c3[N+](=O)[O-])CC2)n1 [AR231453]	0.011
CCCCC/C=C\C/C=C\C/C=C\CCCCCCC(=O)NCCO [Dihomo-γ-linolenoyl ethanolamide]	25.6
CC/C=C\C/C=C\C/C=C\C/C=C\C/C=C\C/C=C\CCC(=O)NCCO [Docosahexaenoyl ethanolamide]	63.8
CCCCC/C=C\C/C=C\C/C=C\C/C=C\CCCCCC(=O)NCCO [Docosatetra-7Z,10Z,13Z,16Z-enoyl ethanolamide]	40.2
CC/C=C\C/C=C\C/C=C\C/C=C\C/C=C\CCCC(=O)NCCO [Eicosapentaenoyl ethanolamide]	65.6
CCCCC/C=C\C/C=C\CCCCCCCC(=O)NCCO [Linoleoyl ethanolamide]	8.11
CCCCCCCC/C=C\CCCCCCCC(N)=O [Oleamide]	42.9
CCCCCCCC/C=C\CCCCCCCC(=O)NCCc1ccc(O)c(O)c1 [Oleoyl dopamine]	54.8
CCCCCCCC/C=C\CCCCCCCC(=O)NCCO [Oleoyl ethanolamide]	7.65
CC(C)(C)OC(=O)N1CCC(OCc2nc(-c3ccncc3)no2)CC1 [PSN632408]	7.61
CCCCCCCCCCCCCCCC(=O)NCCO [Palmitoyl ethanolamide]	10.1
